The source of these data is paper PMC2874265 (Journal of Medicinal Chemistry, 2010).

The subject of one data set is S. aureus ATCC 29213. Briefly: S. aureus MIC, broth microdilution. Format: cell-based. The note with it: for S. aureus MIC: S. aureus ATCC 29213, broth microdilution; for MIC: Staphylococcus aureus, ATCC29213, read-out: S. aureus MIC + 2% BSA. Summed up: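 Broth microdilution MIC per CLSI recommendations against S. aureus ATCC 29213. Protein-shift runs added 2% w/v bovine serum albumin to the assay. End point reproducible within one 2-fold dilution.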
(In general: Dilution methods test growth across graded concentrations, often in twofold steps.)

The next data set relates to S. aureus (Smith). Briefly: Murine septicaemia model of staphylococcal infection. Format: in vivo. Particulars: SC, 3, 10, or 30 mg/kg.
A short description of data set [1]: Mouse intravenous pharmacokinetics. Format: in vivo. Summed up:
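Mice dosed intravenously, either 3 mg/kg given individually or 2 mg/kg in a cassette. Plasma sampled at 5, 15, 30, 60, 120, 240 and 480 min and concentrations measured by LC/MS/MS. AUC, C0, CL, T1/2 and V calculated from plasma concentrations.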

With `NC(=O)c1c(F)ccc(OCc2nc3cc(C(F)(F)F)ccc3s2)c1F` [8e], the “S. aureus MIC” value with S. aureus ATCC 29213 was “submicrogram/mL”.

The MIC is the least concentration at which growth counts as inhibited. Consider `NC(=O)c1c(F)ccc(OCc2nc3cc(-c4ccccc4)ccc3s2)c1F` [compound 8a], for which the MIC in the data set on S. aureus ATCC 29213 was 4 µg/mL.

For the compound `CCOc1ccc2sc(COc3ccc(F)c(C(N)=O)c3F)nc2c1` [compound 8b], in the data set with S. aureus ATCC 29213, the “S. aureus MIC” value is “submicrogram/mL” and the MIC was 0.5 µg/mL.

For the compound `NC(=O)c1c(F)ccc(OCc2nc3cc(Br)ccc3s2)c1F` [compound 8d], the “S. aureus MIC” value in the data set on S. aureus ATCC 29213 is given as “submicrogram/mL”.

The AUC is the area under the concentration-time curve, a measure of exposure. Higher therefore signals high exposure. For orientation: clearance means the rate of elimination divided by the concentration. High values mean a high capacity for elimination, low ones a low capacity for elimination. The term half-life denotes how long it takes for the measured level to halve. Read a high half-life as slow loss. Turning to `NC(=O)c1c(F)ccc(OCc2nc3cc(Cl)ccc3s2)c1F` [compound 8j], the MIC in the data set with S. aureus ATCC 29213 amounted to 2 µg/mL. In the data set on S. aureus (Smith), the “survival of infected mice” value is “died on day 2”. The compound further gave a V in data set [1] (intravenous, 2 mg/kg in a cassette) of 5.8 L/kg. In addition, in data set [1] (plasma, iv, 2 mg/kg), the AUC stood at 100 ng·h/mL, the C0 is 500 ng/mL, the clearance worked out at 315 mL/min/kg and the half-life worked out at 13 min.

On to `CCCc1ccc2sc(COc3ccc(F)c(C(N)=O)c3F)nc2c1` [compound 11], for which the “S. aureus MIC” value in the data set on S. aureus ATCC 29213 is “submicrogram/mL”.

For `COc1cc2nc(COc3ccc(F)c(C(N)=O)c3F)sc2nc1Cl` [compound 28d], the MIC in the data set with S. aureus ATCC 29213 is more than 64 µg/mL.
